Screening data deposited in PubChem BioAssay by several laboratories.
This is one part of a sample in which hits are shown more often than they occur.
Myeloid diff MLP – compounds promoting myeloid differentiation | hit rate 1% among 360,000 | calls only at 10 µM | ER-HoxA9 myeloid progenitors, lysozyme-GFP differentiation, flow cytometry;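 active means normalized GFP-positive differentiation at or above the plate's own cutoff, the solvent-only control mean plus 3 SD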;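 further: cells exposed to compound for four days before flow analysis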
Xi reactivation – activators of X-chromosome reactivation in mouse fibroblasts. activation, % at 7.58 µM. XiGFP mouse fibroblasts, % GFP-positive cells imaging, 3 d; cells co-treated with 5-aza-dC sensitizer; scaled so ellipticine positive control = 100%. hit rate 0.055% among 360,000;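 active means mean normalized replicate activation at least 10% and every replicate at or above 10%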;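 further: 0% = median of on-plate neutral control wells and 100% = ellipticine 6 µM median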
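Assay system – SV40-immortalized XiGFP fibroblast cells, line 68-5-11 · Buffer or medium – DMEM supplemented with 5-aza-dC as sensitizing agent · Dosing – one concentration, pinned · Benchmarks – positive control ellipticine, 6 µM final · Times – 3 days compound exposure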
ABCB6 inh 2 – human ABCB6 transporter inhibition; Q9NP58; K562-ABCB6 porphyrin accumulation, flow cytometry, 1 h; stronger effect = lower value; fluorescence ratio to DMSO, % at 10 µM; hit rate 0.19% among 360,000;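 active means fluorescence ratio to DMSO below 75%, the collection mean minus 3 SD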;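 further: signal is porphyrin accumulated inside mitochondria; 100% equals median channel fluorescence of DMSO control wells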
Target sequence (Q9NP58 whole entry, looked up): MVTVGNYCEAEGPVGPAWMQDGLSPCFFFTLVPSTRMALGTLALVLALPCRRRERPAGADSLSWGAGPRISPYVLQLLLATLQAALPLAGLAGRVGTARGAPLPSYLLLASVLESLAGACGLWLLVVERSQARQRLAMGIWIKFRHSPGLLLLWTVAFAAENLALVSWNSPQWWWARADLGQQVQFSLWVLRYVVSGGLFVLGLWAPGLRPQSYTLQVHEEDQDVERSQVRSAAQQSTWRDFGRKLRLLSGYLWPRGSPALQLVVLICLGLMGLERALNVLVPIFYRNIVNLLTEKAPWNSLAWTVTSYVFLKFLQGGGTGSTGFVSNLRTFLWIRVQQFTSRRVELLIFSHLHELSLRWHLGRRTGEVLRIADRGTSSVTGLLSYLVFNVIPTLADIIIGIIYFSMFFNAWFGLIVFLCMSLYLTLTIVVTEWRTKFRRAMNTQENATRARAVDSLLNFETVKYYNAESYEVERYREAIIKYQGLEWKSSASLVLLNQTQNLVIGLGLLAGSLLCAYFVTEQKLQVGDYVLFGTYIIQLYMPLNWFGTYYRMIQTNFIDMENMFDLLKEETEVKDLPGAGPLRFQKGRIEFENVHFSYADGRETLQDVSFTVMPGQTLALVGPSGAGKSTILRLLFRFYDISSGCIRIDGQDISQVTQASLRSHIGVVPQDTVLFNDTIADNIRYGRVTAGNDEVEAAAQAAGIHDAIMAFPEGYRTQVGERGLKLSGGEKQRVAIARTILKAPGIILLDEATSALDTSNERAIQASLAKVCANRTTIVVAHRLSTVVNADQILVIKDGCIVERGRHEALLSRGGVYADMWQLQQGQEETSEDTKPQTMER
Myeloid diff – myeloid differentiation induction. shares compounds with Myeloid diff MLP. ER-HoxA9 myeloid progenitors, GFP/Mac1 double-positive flow. calls only. hit rate 2% among 2,300. AID 651706;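 active means share of green or green-and-red cells above 9 and 9% in run 1 or 4 and 3% in run 2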
GFP autofluor – compound fluorescence in myeloid differentiation counter-screen. ER-HoxA9 myeloid progenitors, no estrogen, GFP autofluorescence flow cytometry; vehicle wells 0%, positive control 100%. AID 651707. hit rate 7.4% among 2,300. shares compounds with Myeloid diff MLP. fluorescence response, % (concentration not given with the values);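 active means over 5% cells positive for green fluorescent reporter, or over 2% positive for both it and APC stain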;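 further: range taken on the double positive population between DMSO and positive control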
Active calls of the source: *; i = inactive; x = no result shown; + = active, no number.

SMILES	Myeloid diff MLP	Xi reactivation	ABCB6 inh 2	Myeloid diff	GFP autofluor
C[C@@H]1CCCCO[C@H](CN(C)S(=O)(=O)c2ccc(Cl)cc2)[C@@H](C)CN([C@@H](C)CO)C(=O)c2cc(N(C)C)ccc2O1	x	-1	x	x	x
COc1ccc(NC(=O)C[C@H]2C(=O)N(c3ccc(Br)cc3)C[C@@H]2CSC)cc1	i	1	101	i	1
C[C@@H]1CN([C@H](C)CO)C(=O)Cc2cc(NC(=O)Cc3ccccc3)ccc2O[C@@H]1CN(C)C(=O)Nc1ccc2c(c1)OCO2	x	0	x	x	x
CC(C)CC#Cc1cnc2c(c1)C(=O)N([C@H](C)CO)C[C@H](C)[C@@H](CN(C)C(=O)c1cccnc1)O2	x	0	x	x	x
C[C@@H]1CCCCO[C@@H](CN(C)C(=O)Nc2ccc(F)cc2)[C@H](C)CN([C@@H](C)CO)C(=O)c2cc(NC(=O)Nc3ccc(C(F)(F)F)cc3)ccc2O1	x	1	x	x	x
CC(C)C(=O)Nc1ccc(Cl)cc1-c1nc2ccccc2[nH]c1=O	i	0	105	x	x
COc1ccc(S(=O)(=O)Nc2ccc3c(c2)CC(=O)N([C@@H](C)CO)C[C@@H](C)[C@H](CN(C)C(=O)NC2CCCCC2)O3)cc1	x	0	x	x	x
CO[C@@H]1CN(C)C(=O)c2ccc(NC(=O)C3CC3)cc2OC[C@@H](C)N(C(=O)Nc2ccc(C(F)(F)F)cc2)C[C@H]1C	x	0	x	x	x
O=S(=O)(NCc1ccccc1)NCc1ccccc1F	i	0	96	x	x
CCCNC(=O)N[C@H]1C=C[C@H](CC(=O)NCCc2ccccc2)O[C@H]1CO	x	0	x	x	x
CNc1ccccc1C(C)(C)c1cc(-c2cccc(Br)c2)no1	+	0	i	i	81*
CCC(Oc1nc2ccccc2nc1-c1ccccc1NC(C)=O)C(=O)c1ccccc1 (stereo not given)	+	x	94	i	0
O=c1[nH]c(SCc2nc3c(cnn3-c3ccccc3)c(=O)[nH]2)nc2ccccc12	+	x	100	i	3
Nc1nnc(COc2ccc(Br)cc2Br)s1	i	x	112	x	x
CCN1[C@@H]2c3ccc(C4=CCCCC4)c(=O)n3C[C@@H]2[C@@H](CO)[C@@H]1C(=O)OC	x	0	x	x	x
CC1CC(C)CN(C(=O)COC(=O)c2ccc(S(=O)(=O)N(C)c3ccccc3)cc2)C1 (stereo not given)	i	0	100	i	0
COc1ccc(OC)c(C=NNC(=O)c2ccccc2NS(=O)(=O)c2cccs2)c1	+	0	121	i	2
CON1C(=O)C(=O)N(OC)C(C)(C)C1C (stereo not given)	i	x	101	i	0
CCCC/C=C/C(NC(=O)c1ccc(-c2ccccc2)cc1)c1ccccc1 (stereo not given)	i	0	93	x	x
C[C@H](CO)N1C[C@H](C)[C@@H](CN(C)S(C)(=O)=O)OCCCC[C@H](C)Oc2ccc(NC(=O)c3ccccc3)cc2C1=O	x	2	x	x	x
Cn1c(NN)nc2c1c(=O)n(Cc1ccccc1)c(=O)n2C	i	0	153	x	x
O=C(CCC(=O)N1CCOc2ccc(Cl)cc21)NCCCN1CCN(c2ccccc2F)CC1	i	0	92	i	0
Cc1c(C(=O)O)sc2nc3n(c(=O)c12)CCCCC3	i	x	100	x	x
CCC(=O)N1[C@H](CO)[C@H]2c3ccccc3N(C(=O)c3cccc(OC)c3)C[C@H]21	x	0	x	x	x
O=C(Nc1ccccc1F)N1CC(=O)N2[C@@H](CO)[C@@H](c3ccc(C#CC4CC4)cc3)[C@@H]2C1	x	0	x	x	x
SMILES	Myeloid diff MLP	Xi reactivation	ABCB6 inh 2	Myeloid diff	GFP autofluor
CN(C)C(=O)c1cc2c(c(-c3cccc(C4=CCCCC4)c3)n1)[C@H](CCO)N([S@@](=O)C(C)(C)C)C2	x	0	x	x	x
CCCCOC(=O)C(C#N)c1nc2ccccc2nc1N1CCN(Cc2ccc3c(c2)OCO3)CC1 (stereo not given)	+	x	108	i	0
CC=Cc1ccc2n(c1=O)C[C@H]1[C@H](CO)[C@@H](C(=O)N[C@@H](C)c3ccccc3)[C@@H]2N1Cc1ccccc1 (mixture of isomers)	x	0	x	x	x
C#CCOCCOCCOCCNc1nc(N2CCN(C(=O)[C@H]([C@@H](C)CC)n3cc([C@@H](N)CO)nn3)CC2)nc(N2CCN(C(=O)[C@H](Cc3ccc(O)cc3)n3cc([C@@H](N)C(C)CC)nn3)CC2)n1 (stereo not given in full)	i	x	102	i	0
C[C@@H]1CN([C@@H](C)CO)C(=O)c2cc(NC(=O)Nc3cccc4ccccc34)ccc2O[C@@H](C)CCCCO[C@@H]1CN(C)S(=O)(=O)c1cccs1	x	-1	x	x	x
CC1CN(C(=O)CN2C(=O)NC3(CCCCCCC3)C2=O)CC(C)O1 (stereo not given)	+	x	103	i	1
O=C(Cc1ccccc1)N1CC[C@@H]2[C@H](CO)Nc3ccc(Br)cc3[C@@H]21	x	0	x	x	x
COc1ccc2c3c(n(C)c2c1)[C@@H](CO)N(C(=O)C1CCC1)CC31CCN(C(=O)Nc2cccc(F)c2)CC1	x	0	x	x	x
COc1ccccc1CN(Cc1nc2ccccc2c(=O)[nH]1)C(=O)Nc1ccccc1C	i	x	107	x	x
C[C@@H]1CN([C@@H](C)CO)C(=O)c2c(c3ccccc3n2C)-c2ccccc2CO[C@@H]1CN(C)Cc1ccccc1C(F)(F)F	x	2	x	x	x
O=C(NCCc1ccccc1)C(=O)NCC1CCCN1S(=O)(=O)c1ccccc1 (stereo not given)	+	0	99	i	0
C[C@@H]1CN([C@@H](C)CO)C(=O)c2cc(Br)cnc2O[C@H]1CN(C)Cc1ccncc1	x	0	x	x	x
O=C(C[C@@H]1CC[C@@H]2[C@H](COC[C@H](O)CN2S(=O)(=O)c2ccccc2)O1)NCc1ccc2c(c1)OCO2	x	0	x	x	x
CCCNC(=O)N1CC2(CN(C(=O)Nc3cccc(F)c3)C2)c2c(n(C)c3cc(OC)ccc23)[C@H]1CO	x	0	x	x	x
COc1ccc(-c2nc(CN3CCC(C(=O)N4CCc5ccccc54)CC3)c(C)o2)cc1OC	i	0	97	i	1
CC(C)OC(=O)CC12CN3CN(C1)CC(CC(=O)OC(C)C)(C3)C2=O	i	x	102	x	x
O=C(NC1CCCCC1)N[C@@H]1CC[C@@H](CCNS(=O)(=O)c2ccc(F)cc2)O[C@@H]1CO	x	1	x	x	x
COC(=O)[C@H]1[C@H](CO)[C@H]2Cn3c(ccc(-c4ccccc4F)c3=O)[C@H]2N1CC1CCCC1	x	1	x	x	x
CCCS(=O)(=O)NC(=O)C1(C)CCN(C(=O)c2cccc(C(F)(F)F)c2)C1 (stereo not given)	+	0	99	i	0
Cc1cccc(NC(=O)COc2cccc3c2CCN(C)C3=O)c1C	i	0	95	x	x
Cc1cc2oc(C(=O)Nc3c(C)n(C)n(-c4ccccc4)c3=O)c(C)c2cc1C	i	x	102	i	0
CS(=O)(=O)c1nc(S(=O)(=O)c2ccc(Cl)cc2)c(N2CCOCC2)s1	i	0	93	i	0
COc1cc2c(C(=O)NCCCOC(C)C)cn(CC(C)C)c(=O)c2cc1OC	i	x	95	x	x
c1ccc(C2=Nn3c(nnc3-c3ccccn3)SC2)cc1	i	x	93	i	0
CCN1[C@H](C(=O)NCC2CC2)[C@@H](CO)[C@@H]2Cn3c(ccc(-c4ccccc4OC)c3=O)[C@@H]21	x	0	x	x	x
